Results collected from several papers.
Lines come from different studies, so protocols differ. Values after ≈ are worked out from the molar mass of the structure shown.

| Compound | tested on | assay | test system | conditions | measurement | value |
| --- | --- | --- | --- | --- | --- | --- |
| CC[C@H]1OC(=O)[C@H](C)[C@@H](O[C@H]2C[C@@](C)(OC)[C@@H](O)[C@H](C)O2)[C@H](C)[C@@H](O[C@@H]2O[C@H](C)C[C@H](N(C)C)[C@H]2O)[C@](C)(O)C[C@@H](C)/C(=N\OCOCCOC)[C@H](C)[C@@H](O)[C@]1(C)O | Streptococcus pneumoniae | microbial growth |  | clinical isolate | MIC90 | 4 µg/mL (≈ 4.78 µM) |
| COc1cc(C=NNC(=O)CSc2nc3c(C)cccc3c(=O)n2-c2ccccc2)ccc1OS(C)(=O)=O | Klebsiella pneumoniae | microbial growth, well diffusion |  | 20 µg/mL | inhibition zone | 3 mm |
| CN(C)c1ccc(C=Nn2c(-c3ccccc3)nc3ccc(Cl)cc3c2=O)cc1 | LLC-PK1 | cell growth or viability, MTT |  | 72 h | IC50 | 62.8 µM |
| CCCS(=O)(=O)Oc1cc(C=NNC(=O)CSc2nc3c(C)cccc3c(=O)n2-c2ccccc2)ccc1OC | Klebsiella pneumoniae | microbial growth, well diffusion |  | 20 µg/mL | inhibition zone | 2 mm |
| CC(=O)NC[C@H]1CN(c2ccc(N3CCOCC3)c(F)c2)C(=O)O1 | Streptococcus pneumoniae | microbial growth | PRSP | clinical isolate | MIC90 | 2 µg/mL (≈ 5.93 µM) |
| COc1ccc(C=NNC(=O)CSc2nc3c(C)cccc3c(=O)n2-c2ccccc2)cc1OS(C)(=O)=O | Klebsiella pneumoniae | microbial growth, well diffusion |  | 20 µg/mL | inhibition zone | 2 mm |
| CC(C)(O/N=C(\C(=O)N[C@@H]1C(=O)N2C(C(=O)[O-])=C(C[n+]3ccccc3)CS[C@H]12)c1csc(N)n1)C(=O)O | Klebsiella pneumoniae | microbial growth, broth dilution | ATCC43816 |  | MIC | < 0.5 µg/mL |
| Cc1nc(Nc2ncc(C(=O)Nc3c(C)cccc3Cl)s2)cc(N2CC[C@H](O)C2)n1 | CA46 | cell growth or viability, ATP luminescence |  | 10 µM, 72 h | inhibition | 56% |
| CC1(C)C[C@H]2[C@H]1CC[C@]1(C)CCC[C@@]2(NS(C)(=O)=O)C1 | HT-29 | cell growth or viability, CCK-8 |  | 10 µM | inhibition | < 50% |
| O=c1c2cc(Cl)ccc2nc(-c2ccccc2)n1N=Cc1c(F)cccc1Cl | LLC-PK1 | cell growth or viability, MTT |  | 72 h | IC50 | 46.4 µM |
| CC1(C)C[C@H]2[C@H]1CC[C@]1(C)CCC[C@@]2(n2cc(-c3ccc(F)cc3)nn2)C1 | HT-29 | cell growth or viability, CCK-8 |  | 10 µM | inhibition | < 50% |
| COc1cccc(C=Nn2c(-c3ccccc3)nc3ccc(Cl)cc3c2=O)c1 | LLC-PK1 | cell growth or viability, MTT |  | 72 h | IC50 | 177 µM |
| CCS(=O)(=O)Oc1ccc(C=NNC(=O)CSc2nc3ccc(Cl)cc3c(=O)n2-c2ccccc2)cc1 | Klebsiella pneumoniae | microbial growth, well diffusion |  | 20 µg/mL | inhibition zone | 2 mm |
| CC1(C)C[C@H]2[C@H]1CC[C@]1(C)CCC[C@@]2(n2cc(C(=O)NC3CCNCC3)nn2)C1 | HT-29 | cell growth or viability, CCK-8 |  | 50 µM | inhibition | 74.4% |
| C=C[C@]1(C)C[C@@H](OC(=O)CS[C@@H]2C[C@H]3CC[C@@H](C2)N3C)[C@]2(C)[C@H](C)CC[C@]3(CCC(=O)[C@H]32)[C@@H](C)[C@@H]1O | Streptococcus pneumoniae | microbial growth | PRSP | clinical isolate | MIC90 | 0.0312 µg/mL (≈ 0.0604 µM) |
| CS(=O)(=O)Oc1ccc(C=NNC(=O)CSc2nc3ccc(Cl)cc3c(=O)n2-c2ccccc2)cc1 | Klebsiella pneumoniae | microbial growth, well diffusion |  | 20 µg/mL | inhibition zone | 2 mm |
| CC1(C)C[C@H]2[C@H]1CC[C@]1(C)CCC[C@@]2(NS(=O)(=O)c2ccc(OC(F)(F)F)cc2)C1 | HT-29 | cell growth or viability, CCK-8 |  | 50 µM | inhibition | 75.9% |
| CC1(C)S[C@@H]2[C@H](NC(=O)[C@H](N)c3ccccc3)C(=O)N2[C@H]1C(=O)O | Streptococcus pneumoniae | microbial growth |  | clinical isolate | MIC90 | 4 µg/mL (≈ 11.4 µM) |
| Nc1ccc(S(=O)(=O)Nc2ncccn2)cc1 | Klebsiella pneumoniae | microbial growth, well diffusion |  | 20 µg/mL | inhibition zone | 2 mm |
| COc1ccc(-c2cn([C@@]34CCC[C@@](C)(CC[C@@H]5[C@@H]3CC5(C)C)C4)nn2)cc1 | HT-29 | cell growth or viability, CCK-8 |  | 50 µM | inhibition | 44.8% |
| CN[C@H](CC(C)C)C(=O)N[C@H]1C(=O)N[C@@H](CC(N)=O)C(=O)N[C@H]2C(=O)N[C@H]3C(=O)N[C@H](C(=O)N[C@H](C(=O)O)c4cc(O)cc(O)c4-c4cc3ccc4O)[C@H](O)c3ccc(c(Cl)c3)Oc3cc2cc(c3O[C@@H]2O[C@H](CO)[C@@H](O)[C@H](O)[C@H]2O[C@H]2C[C@](C)(N)[C@H](O)[C@H](C)O2)Oc2ccc(cc2Cl)[C@H]1O | Streptococcus pneumoniae | microbial growth, agar dilution | ATCC49619 |  | MIC | 0.5 µg/mL (≈ 0.345 µM) |
| CC1(C)C[C@H]2[C@H]1CC[C@]1(C)CCC[C@@]2(NS(=O)(=O)C(C)(C)C)C1 | HT-29 | cell growth or viability, CCK-8 |  | 10 µM | inhibition | < 50% |
| COc1c(N2C[C@@H]3CCCN[C@@H]3C2)c(F)cc2c(=O)c(C(=O)O)cn(C3CC3)c12 | Streptococcus pneumoniae | microbial growth, agar dilution | ATCC49619 |  | MIC | 0.125 µg/mL (≈ 0.311 µM) |
| Cc1cccc2c(=O)n(-c3ccccc3)c(SCC(=O)NN=Cc3ccc(OS(C)(=O)=O)cc3)nc12 | Klebsiella pneumoniae | microbial growth, well diffusion |  | 20 µg/mL | inhibition zone | 3 mm |
| CC1(C)C[C@H]2[C@H]1CC[C@]1(C)CCC[C@@]2(n2cc(CN3CCOCC3)nn2)C1 | HT-29 | cell growth or viability, CCK-8 |  | 50 µM | inhibition | 45% |
| CCCS(=O)(=O)Oc1ccc(C=NNC(=O)CSc2nc3ccc(Cl)cc3c(=O)n2-c2ccccc2)cc1 | Klebsiella pneumoniae | microbial growth, well diffusion |  | 20 µg/mL | inhibition zone | 3 mm |
| CC1(C)C[C@H]2[C@H]1CC[C@]1(C)CCC[C@@]2(n2cc(C(=O)O)nn2)C1 | HT-29 | cell growth or viability, CCK-8 |  | 50 µM | inhibition | 32.3% |
